From ChEMBL document CHEMBL1150955, “Antimycobacterial activities of dehydrocostus lactone and its oxidation products” (1998)
≈ marks a conversion by molar mass, not a printed value.

What was measured:
[1] = system: Mycobacterium tuberculosis; assay: Antimycobacterial activity against Mycobacterium tuberculosis H37Rv by radiorespirometric bioassay; type: functional
Outline: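 Radiorespirometric bioassay giving MIC against strain H37Rv, run essentially per earlier reports; M. tuberculosis experiments usually completed in 10 days.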

Mycobacterium avium = assay: Antimycobacterial activity against Mycobacterium avium by radiorespirometric bioassay; type: functional
Outline: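 MIC determined in a radiorespirometric bioassay run essentially per earlier reports; M. avium experiments usually completed within 5 days.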

| Structure (SMILES) | MIC [1] [µg/mL] | MIC (Mycobacterium avium) [µg/mL] |
| --- | --- | --- |
| C=C1C(=O)O[C@H]2[C@H]1CCC(C)=C1CC[C@@](C)(O)[C@@H]12 [MICHELIOLIDE] | 50 (≈ 201 µM) |  |
| C=C1C(=O)O[C@@H]2[C@@H]3[C@@H](CC[C@]34CO4)C(=C)CC[C@@H]12 | 32 (≈ 130 µM) |  |
| C=C1C(=O)O[C@H]2[C@H]1[C@@H](O)[C@H](OC(=O)/C(C)=C\C)C(C)=C1C(=O)C=C(C)[C@@]12O [PUMILIN] | 128 (≈ 342 µM) | 128 (≈ 342 µM) |
| C=C1C(=O)O[C@@H]2[C@@H]3[C@@H](CC[C@@]34CO4)[C@]3(CC[C@@H]12)CO3 | 64 (≈ 244 µM) |  |
| C=C1CC[C@H]2C(=C)CC[C@@]3(O)C(=C)C(=O)O[C@@H]3[C@@H]12 | > 128 |  |
| C=C1CC[C@@H]2[C@H]1[C@H]1OC(=O)C(=C)[C@@H]1CC[C@@]21CO1 [DEHYDROCOSTUS LACTONE,10BETA(14)EPOXIDE] | 32 (≈ 130 µM) |  |
| C=C1C(=O)O[C@@H]2[C@@H]3[C@@H](CC[C@]34CO4)[C@@]3(CC[C@@H]12)CO3 | 128 (≈ 488 µM) |  |
| C=C1CC[C@@H]2[C@H]1[C@H]1OC(=O)C(=C)[C@@H]1CC[C@]21CO1 [DEHYDROCOSTUS LACTONE,10ALPHA(14)EPOXIDE] | 64 (≈ 260 µM) |  |
| C=C1CC[C@H]2C(=C)CC[C@H]3C(=C)C(=O)O[C@@H]3[C@@H]12 [DEHYDROCOSTUSLACTONE] | 2 (≈ 8.68 µM) | 16 (≈ 69.5 µM) |
| C=C1[C@@H]2[C@H]3OC(=O)C(=C)[C@@H]3CCC(=C)[C@@H]2C[C@H]1O [ISOZALUZANIN C] | > 128 |  |
| C=C1C(=O)O[C@@H]2[C@@H]3[C@@H](CC[C@]34CO4)[C@]3(CC[C@@H]12)CO3 | 128 (≈ 488 µM) |  |
